Bioassay records as filed in PubChem BioAssay.
Rows were chosen to be rich in hits. Some 3.9% of all compounds tested hit in one or more screens of this group.
FLuc inh counter: inhibits firefly luciferase, flagging false hits in luciferase inhibition screens; ATPLite firefly luciferase biochemical luminescence, 10 min; inhibition, % at 10 µM; 200,000 tested, 1.5% active;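 active means inhibition above about 50% when tested at 10 µM, limit read from the data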
STAT1 activator: STAT1 signaling activation; AID 932; NIH 3T3 STAT1-luciferase reporter, IFN-gamma, luminescence; 100% = IFN-gamma alone, no compound; 200,000 tested, 2.6% active; activation (% of control), % at 5.5 µM;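 active means activation above the screen-wide mean activation plus 3 SD, cut at about 130% in these data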;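 further: raw ratio to IFN-gamma control signal so 100% means no change and 0% no light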
NF-kB neuron act: compounds increasing NF-kB expression in human neuronal cells | NF-kB reporter expression; stronger effect = higher value | fold change at 12.5 µM | 190,000 tested, 1.6% active | AID 1239; in the data active means fold change above about 3.3
FLuc act counter: affects firefly luciferase, flagging false hits in luciferase stimulation screens; P08659; ATPlite luciferase biochemical, luminescence, 10 min; 0 = ATP-free wells, 1 = DMSO control; activation factor at 10 µM; 200,000 tested, under 10 active; AID 1027;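 active means luciferase activation factor, scaled between plate controls, of at least 2 with compound at 10 µM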
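Material: luciferase plus luciferin reagent, cell-free. Medium: PBS buffer for ATP. Also added: ATP substrate, dispensed from a 10.24 µM working solution in PBS. Doses: test compounds dosed from 2 mM stocks in 100% DMSO. Incubation: 10 min post-reagent at room temperature. Technique: light output (luminescence). Read-out basis: luminescence gain marking luciferase activators.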
Rad51 HR inh: Rad51 (human) homologous recombination inhibition; Q06609; hRad51 DNA strand exchange, fluorescence dequenching; inhibition, % at 10 µM; 200,000 tested, 0.085% active; AID 1385;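 active means inhibition above 40% at the single screening dose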;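 further: 0% = DMSO control wells and 100% = blanks with heterologous ssDNA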
Target sequence (Q06609 whole entry, looked up): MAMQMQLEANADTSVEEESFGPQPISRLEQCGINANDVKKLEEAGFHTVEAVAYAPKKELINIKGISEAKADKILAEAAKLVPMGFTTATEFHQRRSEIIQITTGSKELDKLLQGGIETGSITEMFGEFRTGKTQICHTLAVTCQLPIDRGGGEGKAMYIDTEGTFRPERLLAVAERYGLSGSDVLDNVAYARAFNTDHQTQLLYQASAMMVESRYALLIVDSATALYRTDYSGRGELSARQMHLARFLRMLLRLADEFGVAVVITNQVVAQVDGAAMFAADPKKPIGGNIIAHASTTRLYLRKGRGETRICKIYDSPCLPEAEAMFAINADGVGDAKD
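Test system: preformed human Rad51 ssDNA filaments. Compound dosing: single dose, 10 µM final compound. Incubation: filaments 15 min 37 °C, then compound 30 min. Technique: FRET fluorescence dequenching, excitation 485 nm, emission 520 nm. Read-out basis: percent inhibition from fluorescence, normalised to plate control and blank means. Benchmarks: plate controls and plate blanks.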
APP 5'UTR act: activates APP 5'UTR luciferase reporter; 190,000 tested, 1% active; AID 1276; activation, % at 2 µM; SH-SY5Y APP 5'UTR luciferase reporter, luminescence; zero percent = DMSO vehicle wells;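 active means activation above a set limit, based on mean plus 3 SD of controls, cut at about 140% in these data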
* = called active by the depositor; x = not tested or not shown.

SMILES | FLuc inh counter | STAT1 activator | NF-kB neuron act | FLuc act counter | Rad51 HR inh | APP 5'UTR act
NC(=O)c1ccc(N=Cc2ccc([N+](=O)[O-])s2)cc1 | -5.4 | 100.3 | 1.34 | 1.1 | x | -28.6
O=C(Nc1ccc2cn[nH]c2c1)c1ccccc1F | 52.9* | 146.6* | 1.04 | 0.5 | 1.1 | 82.5
CC(=O)Nc1ccc(NC(=S)NC(=O)c2oc3ccccc3c2C)cc1 | -7.8 | 101.8 | 1.17 | 1.1 | x | 7.4
Cn1ccnc1SCc1cn2cc(Br)ccc2n1 | 35.3 | 116.7 | 2.27 | 0.6 | 22.1 | 163.9*
Cc1cc(C)c(O)c(-c2n[nH]c3c2C(c2cccc(O)c2)N(Cc2ccco2)C3=O)c1 (stereo not drawn) | x | x | x | x | -18.1 | x
Cc1nc2sc(-c3ccccc3)cc2c(=O)n1N | x | x | x | x | 25.1 | x
Cc1ccc(CN2CC(C(=O)Nc3ccc(F)c([N+](=O)[O-])c3)CC2=O)cc1 (stereo not drawn) | -3.0 | 97.6 | 1.03 | 1 | 9.4 | 35.3
O=C(O)c1ccc(-c2nc(-c3ccccc3Cl)cs2)cc1 | 0.2 | 134.3* | 1.76 | 1 | 27.6 | 52.1
CCN(CC)CCSc1nnc2c3cc(C)ccc3n(Cc3ccccc3)c2n1 | x | x | x | x | 17.6 | x
COC(=O)c1ccc(N=NN2CCCCCC2)cc1 | 34.3 | 137.1* | 4.07* | 0.7 | -2.8 | 106.5
CCOc1ncccc1C(=O)N1CCN(c2cc(Cl)ccc2C)CC1 | -2.9 | 102.4 | 2.23 | 1 | 20.4 | -90.8
N#Cc1sc(=O)[nH]c1Cl | x | x | x | x | -6.2 | x
COc1ccc(/C=C2\SC(=S)N(CC(=O)OCC(=O)Nc3ccc(C)cc3Cl)C2=O)cc1 | 10.7 | 103.0 | 1.01 | 0.9 | x | 0.4
O=C(CSc1ncccc1-c1nc2ccccc2[nH]1)NC1CC1 | 0.6 | 94.3 | 0.86 | 1 | -4.5 | 12.2
O=C(N/N=C/c1ccco1)c1ccncc1 | 0.7 | 98.5 | 0.98 | 1 | -0.5 | x
CCCCNC(=O)Nc1nc2ccc(CC)cc2s1 | 3.0 | 144.3* | 1.89 | 1 | -0.3 | 84.9
O=C(Nc1ccc(Cl)c(S(=O)(=O)N2CCOCC2)c1)c1cn2ccccc2n1 | -5.3 | 99.1 | 0.84 | 1.1 | 10.3 | -25.5
O=C(NCc1cccc(Br)c1)C1CC2Cn3c(nc4ccccc43)C2N1c1ccccc1 (stereo not drawn) | x | x | x | x | 8.1 | x
Cc1nc2sc(-c3ccccc3)cc2c(=O)[nH]1 | 90.1* | 76.9 | 3.53* | 0.1 | 0.8 | 156.8*
COc1cc(/C=N/Nc2ccc(C(F)(F)F)cn2)cc(OC)c1O | -3.6 | 99.6 | 0.94 | 1 | -10.9 | -6.0
O=C(Cc1ccc(Cl)cc1)OCc1nnc(-c2ccccc2)o1 | -7.8 | 99.1 | 1.34 | 1.1 | 10.9 | 6.3
CC(=O)Nc1nc(C2COc3ccccc3O2)cs1 (stereo not drawn) | 12.6 | 144.9* | 4.96* | 0.9 | 0.9 | 168.0*
COc1ccc(C(=O)COC(=O)c2ccco2)cc1 | 72.0* | 116.5 | 3 | 0.3 | -6.7 | 65.5
CCOc1ccc2nc(NC(=O)CSC3=NCCS3)sc2c1 | -2.4 | 129.0* | 3.06 | 1 | 3.3 | 45.8
CC(C)NC(=O)c1cc(-c2ccco2)on1 | 2.5 | 116.6 | 1.53 | 1 | -9.5 | 34.9
SMILES | FLuc inh counter | STAT1 activator | NF-kB neuron act | FLuc act counter | Rad51 HR inh | APP 5'UTR act
COc1cc(N/N=C/c2ccc(N(C)C)cc2)ncn1 | 86.4* | 68.5 | 4.13* | 0.1 | 10.1 | 135.3*
COC(C[C@H]1O[C@H]1[C@@H](O)[C@H](C)OCc1ccccc1)OC | x | x | x | x | 2.6 | x
CCN(CC)c1ccc(/C=N/NC(=O)c2ccc(Br)o2)cc1 | 49.6 | 138.5* | 4.32* | 0.5 | 21.2 | 95.7
Cc1onc(-c2ccc(Cl)cc2)c1-c1ccnn1S(=O)(=O)c1cccc(C(F)(F)F)c1 | x | x | x | x | 0.9 | x
NC1=NC(c2ccccc2)N=C(Nc2ccccc2)N1 (stereo not drawn) | x | x | x | x | -3.3 | x
Nc1cccn2c(-c3ccc(Cl)cc3)cnc12 | 30.5 | 128.1 | 8.47* | 0.7 | -11.4 | 138.4*
CCCCCCCOc1ccc(OC(=O)c2ccncc2)cc1 | -3.1 | 96.6 | 8.58* | 1 | -4.8 | -2.7
O=C(Nc1ccc(N2CCOCC2)cc1)c1cn2ccccc2n1 | 93.4* | 74.5 | 2.14 | 0.1 | x | 108.0
COC(=O)c1ccc(NC(=O)c2ccc(CN3CCOCC3)cc2)cc1 | -7.1 | 99.5 | 1.1 | 1.1 | -0.4 | -4.2
CCN(CC)C(=O)c1cc2sc3ccccc3c2s1 | 22.6 | 141.6* | 2.71 | 0.8 | 6.2 | 76.3
O=C(COC(=O)Cc1ccc(Cl)cc1Cl)Nc1ccccc1OC(F)F | -7.1 | 93.8 | 1.23 | 1.1 | 13.9 | 3.4
CCOC(=O)C1=C(C)NC(C)=C(C(=O)OCC)C1C(=O)OCC(=O)N(CC)C1CCS(=O)(=O)C1 (stereo not drawn) | -6.7 | 95.4 | 1.16 | 1.1 | 14.5 | 7.3
COc1cc(/C=N/NC(=S)N/N=C/c2cc(OC)c(OC)c(OC)c2)cc(OC)c1OC | 68.3* | 111.7 | 1.22 | 0.3 | -6.1 | -0.8
O=S(=O)(NCc1cc(-c2ccc(Cl)cc2)no1)c1ccccc1 | -5.6 | 101.8 | 0.85 | 1.1 | 2.4 | -1.6
O=C(O/N=C1\CCS(=O)(=O)c2sccc21)c1ccc(F)cc1 | 5.9 | 98.5 | 1.36 | 0.9 | 6.8 | 11.9
CCCc1cc2c(=O)c(-c3ccccn3)coc2cc1OC | 10.3 | 135.5* | 3.86* | 0.9 | 9.6 | 16.1
CC(=O)c1sc(-c2ccccc2)cc1N | x | x | x | x | 0.5 | x
CCn1cc(Cl)c(C(=O)Nc2ccc3c(c2)OCCO3)n1 | 73.8* | 106.1 | 4.13* | 0.3 | -2.8 | 137.2*
O=C(N/N=C/c1ccc2c(c1)OCO2)c1ccc2ccccc2n1 | 66.8* | 95.4 | 1 | 0.3 | 2.5 | 23.9
O=C(NCc1ccc(Cl)cc1)c1cnn2ccccc12 | 21.0 | 131.0* | 2.35 | 0.8 | 6.3 | 77.2
O=C(N/N=C/c1cc2c(cc1Br)OCO2)c1ccccn1 | x | x | x | x | 13.7 | x
O=C(CSCc1ccccc1Cl)Nc1ccc2c(c1)OCCO2 | 7.2 | 106.7 | 2.04 | 0.9 | -5.4 | 137.3*
O=C1CCN(c2ccc([N+](=O)[O-])cc2F)CC1 | -2.0 | 102.6 | 1.17 | 1 | 6.4 | -4.2
COC(=O)Cc1[nH]c(=S)[nH]c1C(=O)OC | x | x | x | x | 1.2 | x
O=C(c1ccccc1)c1ccc(N2CCOCC2)c(F)c1 | 14.4 | 132.7* | 2.97 | 0.9 | x | 110.4
N/C(Cc1cccc2ccccc12)=N\OC(=O)c1ccc2c(c1)OCO2 | -4.9 | 96.5 | 1.35 | 1 | 10.7 | -9.8
CC1CCCC/C1=N\NC(=S)Nc1cccnc1 (stereo not drawn) | -3.4 | 102.5 | 4.86* | 1 | 21.9 | 25.7
